14-3-3 Bad PPI: disrupts binding of bovine 14-3-3 zeta to phospho-Bad peptide; P63103; TR-FRET 14-3-3zeta/Dy647-pBad peptide displacement, 1 h; AID 781; 220,000 tested, 0.71% active; inhibition, % at 21.7 µM;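 active means inhibition above about 70%, limit read from the data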
Mcl-1 Bim block: inhibitors of Bim-Mcl-1 interaction, human; inhibition, % at 10 µM; Bead-based flow cytometry, Bim peptide-Mcl-1 binding; Q07820; 190,000 tested, 0.1% active; in the data active means inhibition above about 40%
Calb biofilm kill: mixtures killing C. albicans biofilm. C. albicans biofilm persisters + clotrimazole, fluorescence viability; primary screen in compound mixtures of four per well. inhibition, % at 7.6 µM. 120,000 tested, 0.02% active. AID 1242;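 active means inhibition above 30.3% in the primary screen of four-compound pools, then above 30% when the compound was retested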;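 further: compounds exposed to preformed 24 h biofilms for 48 h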
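Test system: C. albicans CAF4-2 wild-type biofilms; buffer or medium: RPMI/MOPS medium, pH 7.0; schedule: 24 h biofilm formation, then 48 h compound exposure, 37 °C; detection: Alamar Blue fluorescence; measure: percent inhibition of biofilm viability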
Hck-Nef inh: blocks Nef-activated human Hck kinase | P08631 | Recombinant Hck-YEEI plus Nef, Z-Lyte FRET kinase assay | inhibition, % at 20 µM | 220,000 tested, 0.68% active | AID 463187;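 active means Hck-Nef kinase inhibition above about 50%, limit read from the data; inactive means inhibition below that limit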
Target sequence (P08631 whole entry, looked up): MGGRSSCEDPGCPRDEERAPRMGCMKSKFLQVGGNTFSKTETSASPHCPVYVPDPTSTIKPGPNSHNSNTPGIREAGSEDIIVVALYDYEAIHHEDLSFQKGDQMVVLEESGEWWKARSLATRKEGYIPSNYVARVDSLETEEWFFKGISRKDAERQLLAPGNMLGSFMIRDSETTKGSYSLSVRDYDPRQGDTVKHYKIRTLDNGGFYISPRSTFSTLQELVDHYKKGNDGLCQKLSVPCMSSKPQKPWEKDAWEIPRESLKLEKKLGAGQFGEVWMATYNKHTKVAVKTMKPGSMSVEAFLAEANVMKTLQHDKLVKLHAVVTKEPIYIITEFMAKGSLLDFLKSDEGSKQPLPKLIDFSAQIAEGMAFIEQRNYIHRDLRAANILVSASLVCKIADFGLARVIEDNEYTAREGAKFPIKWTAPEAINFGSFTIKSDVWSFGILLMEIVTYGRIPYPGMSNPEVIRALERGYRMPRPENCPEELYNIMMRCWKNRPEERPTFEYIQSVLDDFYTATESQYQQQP
Mcl1-Bid inh: Mcl-1/Bid interaction inhibition; Q07820; TR-FRET Mcl-1/Bid-Dy647 peptide binding, 1536-well; inhibition, % at 21.7 µM; 220,000 tested, 0.97% active; AID 1021;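 active means compounds that cut the binding signal by more than half at the single screening dose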;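 further: His-tagged Mcl-1 with europium anti-His antibody binding Bid BH3 peptide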
Mcl1-Noxa inh: disrupts binding of human Mcl-1 to Noxa peptide; Q07820; TR-FRET Mcl-1/Noxa peptide binding, 2 h; inhibition, % at 21.7 µM; 220,000 tested, 1.5% active; AID 1022;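 active means compounds that cut the protein-peptide binding signal by more than 50% relative to plate controls in a single-dose test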;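 further: His-tagged Mcl-1 with rhodamine Noxa BH3 peptide and terbium anti-His antibody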
Each line names hits and unclear results; the compound was inactive in the other large screens; [ ] = another dose, or the depositor's remark. In the library only some 3.2% were active in any assay of this set; here they are far more common.

COC(CNC(=O)c1ccc2c3c(onc13)-c1ccccc1C2=O)OC	Mcl1-Noxa inh 70 (no result: Mcl-1 Bim block)
CC(C)C(c1nnnn1C(C)(C)C)N1CCOCC1 (stereo not drawn)	14-3-3 Bad PPI 71.0 (no result: Calb biofilm kill)
COc1cc(Cl)c(C)cc1NC(=O)c1ccc(NS(=O)(=O)c2ccc(F)c(F)c2)cc1	none
CC1CN(c2ccc([N+](=O)[O-])c(NCCOc3ccccc3)c2)CCN1 (stereo not drawn)	none
COc1cc(N2CCCC2)c(OC)cc1/C=C(/C#N)c1cccc(F)c1	Mcl1-Noxa inh 79.6 (no result: Calb biofilm kill)
COc1ccc(NCC(=O)Nc2ccc(Br)cc2F)c(OC)c1	none (no result: Mcl-1 Bim block)
CCCc1cc(=O)[nH]c(SCC(=O)c2c[nH]c3ccccc23)n1	none
CCc1cc(C(=O)Nc2cc(S(=O)(=O)N(C)C)ccc2C)sc1C	none
O=C1N/C(=N/NC(=O)c2cccc3ccccc23)S/C1=C\c1ccccc1OCc1ccccc1	Mcl1-Bid inh 57 (no result: Calb biofilm kill)
COc1ccc(NC(=O)c2cc(-c3ccc(C)o3)nc3ccccc23)cc1OC	Mcl1-Noxa inh 64 (no result: Calb biofilm kill)
CC(=O)/C(=N\Nc1ccccc1)Sc1cccc2cccnc12	Mcl1-Noxa inh 68.7
COc1ccccc1NC(=O)Cn1nnc(-c2ccccc2NC(=O)c2cccs2)n1	none (no result: Calb biofilm kill)
O=C(O)c1ccc2c(c1)[C@@H]1C=CC[C@@H]1[C@H](c1ccccn1)N2	none (no result: 14-3-3 Bad PPI, Mcl-1 Bim block, Calb biofilm kill, Mcl1-Bid inh, Mcl1-Noxa inh)
C=CCn1ccc(=NC=C(C#N)C#N)c2ccccc21	none (no result: Mcl-1 Bim block)
COc1cccc(N(CC(=O)O)S(=O)(=O)c2ccccc2)c1	none (no result: Calb biofilm kill)
COc1ccc2oc3ccccc3c(=O)c2c1	none (no result: Mcl-1 Bim block)
CCCn1c(SC(C)C(=O)O)nc2ccccc21 (stereo not drawn)	14-3-3 Bad PPI 83.2 (no result: Calb biofilm kill)
O=C(Nc1ccc(F)cc1)c1nc[nH]c1C(=O)Nc1ccc([N+](=O)[O-])cc1	Mcl1-Bid inh 62, Mcl1-Noxa inh 62
Cc1ccc(CNC(=O)Cc2ccc(-n3cccc3)cc2)cc1	none
Cn1nnnc1SCC(=O)N(C1CCCCC1)C1CCS(=O)(=O)C1 (stereo not drawn)	none
O=C(O)CCCC(=O)NCc1ccccn1	none (no result: Calb biofilm kill)
O=S(=O)(Nc1ccc2cn[nH]c2c1)c1ccc(Cl)s1	14-3-3 Bad PPI 85
CC(=O)N1C(C)(C)CC(=NOC(=O)c2ccc(C)cc2)CC1(C)C	none
O=C(CCCCCN1C(=O)c2ccccc2C1=O)NCc1ccccn1	14-3-3 Bad PPI 77 (no result: Calb biofilm kill)
Cc1ccc(NC(=O)COC(=O)c2cccc(N3C(=O)c4ccccc4C3=O)c2)cc1	none (no result: Mcl-1 Bim block)
Cc1ccc(-c2cc(C(=O)OCC(=O)N(C)C3CCS(=O)(=O)C3)c3ccccc3n2)o1 (stereo not drawn)	Mcl1-Noxa inh 78
COc1ccc(NC(=O)CSc2ncnc3c2sc2ccccc23)c(OC)c1	Mcl1-Noxa inh 79
CC(=O)c1ccc(NC(=O)CC2Nc3cccc4cccc(c34)NC2=O)cc1 (stereo not drawn)	Mcl1-Noxa inh 83
Cc1ccc(-c2cc(C(=O)Nc3nccs3)c3ccccc3n2)o1	Mcl1-Noxa inh 67
CCN(CC)c1ccc(NC(=O)CCCCCN2C(=O)c3ccccc3C2=O)cc1	Mcl1-Noxa inh 63 (no result: Calb biofilm kill)
Cc1ccccc1-n1nnnc1SCc1csc(-c2ccccc2)n1	none (no result: Calb biofilm kill)
COCCn1c(N)c(N(Cc2ccccc2)C(=O)C2CCCC2)c(=O)[nH]c1=O	none
CC(C)(C)[C@@H]1C=C(C(=O)Nc2ccccc2)O[C@H](OCc2ccc(CO)cc2)C1	none
O=S1(=O)c2ccccc2N=NN1Cc1ccc(Cl)cc1	Mcl1-Noxa inh 53 (no result: Calb biofilm kill)
COc1ccccc1-n1nnnc1SCc1cc2c(cc1Br)OCO2	none (no result: Calb biofilm kill)
COc1cc(SSc2cc(OC)cc([N+](=O)[O-])c2N)c(N)c([N+](=O)[O-])c1	Mcl1-Noxa inh 75.3 (no result: Mcl-1 Bim block)
CC1CCCCN1CC(=O)Nc1ccc(Oc2ccccc2)cc1 (stereo not drawn)	none (no result: Calb biofilm kill)
O=C(c1ccco1)N(CCC(c1ccccc1)c1ccco1)Cc1ccco1 (stereo not drawn)	Mcl1-Noxa inh 62 (no result: Calb biofilm kill)
C#CCOCCOCCOCCNc1nc(N2CCN(C(=O)[C@H](C)n3cc(CCCN=C(N)N)nn3)CC2)nc(N2CCN(C(=O)[C@H](CCCCN)n3cc(CCCC)nn3)CC2)n1	14-3-3 Bad PPI 88.7, Mcl1-Bid inh 72.3
Cc1ccc(C(=O)NC2CCN(CC(=O)Nc3cccc([N+](=O)[O-])c3)CC2)cc1	none
O=C(CSc1nc2ccccc2c(=O)n1Cc1ccco1)NCc1ccco1	14-3-3 Bad PPI 88.1[fluorescence artefact?] (no result: Calb biofilm kill)
CC(C)(C)NC(=O)COC(=O)c1nsc(Cl)c1Cl	none
COc1ccc(-n2c(=O)[nH]c3cc(C(=O)NCCc4ccc(Cl)cc4)ccc3c2=O)cc1OC	none
COc1ccc(NC(=O)Cn2nnc(-c3ccccc3NC(=O)c3ccco3)n2)cc1	Mcl1-Bid inh 66.3 (no result: Calb biofilm kill)
Cc1cccn2c(=O)c3cc(C(N)=S)c(=N)n(CCCN4CCOCC4)c3nc12	Mcl1-Bid inh 57.9
O=C(Cc1ccc(Cl)cc1)Nc1ccc(-c2nnc(-c3ccco3)o2)cc1	none (no result: Calb biofilm kill)
Clc1ccc(OCCn2ccnc2)c(Cl)c1	none (no result: Calb biofilm kill)
COc1ccc(NC(=O)c2nc3nc(C)cc(C(F)F)n3n2)cc1OC	none (no result: Calb biofilm kill)
O=C(CSc1nc2cc(Cl)c(Cl)cc2[nH]1)c1ccc2c(c1)OCO2	Mcl1-Noxa inh 57 (no result: Mcl-1 Bim block)
COc1cccc(N(CC(=O)N2CCN(C)CC2)S(=O)(=O)c2ccccc2)c1	Mcl1-Bid inh 59.8 (no result: Calb biofilm kill)
O=C(O)c1ccc(N/N=C/c2cn(Cc3ccccc3F)c3ccccc23)cc1	Mcl1-Noxa inh 59 (no result: Mcl-1 Bim block)
O=C(O)C1Nc2c(O)cccc2C2C=CCC12 (stereo not drawn)	14-3-3 Bad PPI 82.8[fluorescence artefact?], Mcl1-Bid inh 86.0, Mcl1-Noxa inh 115.4
CCCCN1CC(O)=C(c2nc(-c3ccc(Cl)cc3)cs2)C1=N	Mcl1-Noxa inh 64 (no result: Calb biofilm kill)
O=C(NCCN1C(=O)S/C(=C\c2ccc(Cl)c(Cl)c2)C1=O)c1ccc2c(c1)C(=O)N(Cc1ccncc1)C2=O	Mcl1-Bid inh 50.7, Mcl1-Noxa inh 71.1
Cc1cc(C)nc(NC(=NCCc2c[nH]c3ccccc23)NC(=O)C(C)(C)C)n1	none (no result: Mcl-1 Bim block)
Oc1cccc(Nc2nc(NCC3CCCO3)c3ccccc3n2)c1 (stereo not drawn)	Mcl1-Noxa inh 57.9 (no result: Calb biofilm kill)
O=[N+]([O-])c1cccc(S(=O)(=O)NCC2CCCO2)c1 (stereo not drawn)	Mcl-1 Bim block 51.0
Brc1ccc(CSc2nnc(-c3cccnc3)o2)cc1	Hck-Nef inh 51.1
Cc1noc(C)c1S(=O)(=O)Nc1ccc(C(=O)NC2CCCCC2C)cc1 (stereo not drawn)	14-3-3 Bad PPI 85.1 (no result: Calb biofilm kill)
Cc1cc(NC(=O)Cc2cccs2)no1	Mcl1-Noxa inh 102 (no result: Calb biofilm kill)
CCCN1C(=O)/C(=C/c2ccc(C)s2)SC1=Nc1ccc(OC)cc1	none (no result: Calb biofilm kill)
COc1ccc(CCC(=O)N/N=C\c2cccs2)cc1	none
CCOC(=O)c1c2ccc(OCC(=O)N/N=C/c3ccc(C)cc3)cc2n2ccccc12	Mcl1-Bid inh 72.6 (no result: Calb biofilm kill)
O=C(Nc1cc(Cl)cc(Cl)c1)c1cccc(OC(F)F)c1	none (no result: Calb biofilm kill)

Screening data: PubChem, several laboratories
